# Test results as given in ChEMBL document CHEMBL1153965, “Inhibitors of hepatitis C virus NS3/4A: alpha-ketoamide based macrocyclic inhibitors” (Bioorg Med Chem Lett, 2009).
# What was measured:
# [1] = Cytotoxicity against human HuH7 cells; format: cell-based, Huh-7
# Hepatitis C virus [2] = assay: Antiviral activity against HCV replication infected in human HuH7 cells after 96 hrs by replicon assay in presence of 10% FCS; format: functional, organism-based, Hepacivirus hominis, Huh-7
# How it was run: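 Compounds incubated with replicon cells at 37 °C for 96 h in medium containing 10% FCS, with inhibition of replication read out to give EC50.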
# [3] = Inhibition of full length HCV NS3/4A protease by TRF assay; set-up: species or system Hepacivirus hominis
# [4] = Drug level in Wistar rat liver at 5 mg/kg, po after 4 hrs; format: ADME, organism-based; set-up: dose 5 mg/kg, route oral; conditions: read-out: Drug uptake
# [5] = AUC (0 to infinity) in Wistar rat plasma at 5 mg/kg, po; format: ADME, organism-based; set-up: time infinity, dose 5 mg/kg, route oral
# How it was run: (§1)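 Male Wistar rats dosed orally at 5 mg/kg in PEG 400 vehicle, with plasma exposure measured. Values are geometric means from 3 animals.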
# Hepatitis C virus [6] = assay: Antiviral activity against HCV replication infected in human HuH7 cells after 48 hrs by replicon assay in presence of 2% FCS; conditions: Huh-7, 48 h
# [7] = Oral bioavailability in Wistar rat at 5 mg/kg; format: ADME, organism-based; conditions: in vivo
# [8] = Cmax in Wistar rat at 5 mg/kg, po; format: ADME, organism-based; set-up: dose 5 mg/kg, route oral; conditions: in vivo; how it was run: as §1
# Hepatitis C virus [9] = assay: Antiviral activity against HCV replication infected in human HuH7 cells after 72 hrs by replicon assay in presence of 5% FCS; conditions: Huh-7, 72 h
SMILES,"EC50 (Hepatitis C virus [2]; Hepatitis C virus, Huh-7, 96 h)",Ki [3],concentration at 4 h [4],AUC(0-inf) [5],EC50 (Hepatitis C virus [6]),bioavailability [7],Cmax [8],EC50 (Hepatitis C virus [2]; huh-7),EC50 (Hepatitis C virus [9]),CC50 [1]
CCC[C@H](NC(=O)[C@@H]1C[C@@H]2CN1C(=O)[C@H](C(C)(C)C)NC(=O)OCCCCCCc1cccc3c1CN(C3)C(=O)O2)C(=O)C(=O)NC1CCC1,940 nM,140 nM,,,,,,,,> 50000 nM
CCC[C@H](NC(=O)[C@@H]1[C@H]2CCC[C@H]2CN1C(=O)[C@@H](NC(=O)[C@@H](NC(=O)c1cnccn1)C1CCCCC1)C(C)(C)C)C(=O)C(=O)NC1CC1 [TELAPREVIR],1600 nM,110 nM,810 nM,1.54 µM·h,354 nM,34.8%,,,,> 50000 nM
CCC[C@H](NC(=O)[C@@H]1C[C@@H]2CN1C(=O)[C@H](C(C)(C)C)NC(=O)OCCCCCCc1cccc3c1CN(C3)C(=O)O2)C(=O)C(=O)NC(C)c1ccccc1 (stereo not given in full),> 500 nM,140 nM,,,,,,,,> 50000 nM
"CCC(C)NC(=O)C(=O)C(CC(F)F)NC(=O)[C@@H]1C[C@@H]2CN1C(=O)[C@H](C(C)(C)C)NC(=O)OCCCCCCc1cccc3c1CN(C3)C(=O)O2 (single isomer, unassigned; diastereomer 2)",,> 2900 nM,,,,,,> 6250 nM,,
CCC[C@H](NC(=O)[C@@H]1C[C@@H]2CN1C(=O)[C@H](C(C)(C)C)NC(=O)OCCCCCCc1cccc3c1CN(C3)C(=O)O2)C(=O)C(=O)NCc1ccccc1,1320 nM,242 nM,,,,,,,,> 50000 nM
CCC[C@H](NC(=O)[C@@H]1C[C@@H]2CN1C(=O)[C@H](C(C)(C)C)NC(=O)OCCCCCCc1cccc3c1CN(C3)C(=O)O2)C(=O)C(=O)NCc1ccccn1,790 nM,176 nM,,,,,,,,> 50000 nM
"CCC(C)NC(=O)C(=O)C(CC(F)F)NC(=O)[C@@H]1C[C@@H]2CN1C(=O)[C@H](C(C)(C)C)NC(=O)OCCCCCCc1cccc3c1CN(C3)C(=O)O2 (single isomer, unassigned; diastereomer 1)",> 12500 nM,2400 nM,,,,,,,,> 50000 nM

# These reach a lower Ki [3]. Values come first.
"EC50 (Hepatitis C virus [2]; Hepatitis C virus, Huh-7, 96 h)",Ki [3],concentration at 4 h [4],AUC(0-inf) [5],EC50 (Hepatitis C virus [6]),bioavailability [7],Cmax [8],EC50 (Hepatitis C virus [2]; huh-7),EC50 (Hepatitis C virus [9]),SMILES,CC50 [1]
600 nM,83 nM,,,,,,,,CCC[C@H](NC(=O)[C@@H]1C[C@@H]2CN1C(=O)[C@H](C(C)(C)C)NC(=O)OCCCCCc1cccc3c1CN(C3)C(=O)O2)C(=O)C(=O)NC1CC1,> 50000 nM
520 nM,66 nM,,,,,,,,CCC[C@H](NC(=O)[C@@H]1C[C@@H]2CN1C(=O)[C@H](C(C)(C)C)NC(=O)OCCCCCCc1cccc3c1CN(C3)C(=O)O2)C(=O)C(=O)NC(C)CC (stereo not given in full),> 50000 nM
550 nM,71 nM,480 nM,0.58 µM·h,,,160 nM,,,C=CCNC(=O)C(=O)[C@H](CCC)NC(=O)[C@@H]1C[C@@H]2CN1C(=O)[C@H](C(C)(C)C)NC(=O)OCCCCCCc1cccc3c1CN(C3)C(=O)O2,> 50000 nM
1050 nM,78 nM,,,,,,,,CCC[C@H](NC(=O)[C@@H]1C[C@@H]2CN1C(=O)[C@H](C(C)(C)C)NC(=O)OCCCCCCc1cccc3c1CN(C3)C(=O)O2)C(=O)C(=O)NC1CCCC1,> 50000 nM
,35 nM,,0.21 µM·h,,3.5%,130 nM,,200 nM,CC(C)(C)NC(=O)N[C@H](C(=O)N1C[C@H]2[C@@H]([C@H]1C(=O)NC(CC1CCC1)C(=O)C(N)=O)C2(C)C)C(C)(C)C (stereo not given in full) [BOCEPREVIR],> 50000 nM
